The text below walks through data of PMC2855844 (Cancer immunology, immunotherapy : CII, 2009).

In one assay the target is H2-K^d (Mus musculus, UniProt P01902). Description: MHC stabilization assay. Format: binding. To be noted: T2-K^d cells, 37°C, MFI with anti-H2-K^d mAb and FITC-conjugated anti-mouse IgG. The method, boiled down:
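Peptide-pulsed T2-Kd cells were kept at 37°C, then stained with anti-H2-Kd mAb (HB159) and FITC-conjugated anti-mouse IgG. Surface Kd was read as mean fluorescence intensity. Reference samples were unpulsed cells and peptide-pulsed cells held at 4°C.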

The subject of another assay is Meth A-specific CTL. The class given is cell-based, mouse. To be noted: E/T ratio 6:1, 4 h ^51Cr-release. The essentials: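 Targets were T2-Kd cells pulsed with peptide, labeled with Na51CrO4, and plated at 1 × 10^3 per well. Meth A-specific CTL (cloned CD3+CD4−CD8+NK-1.1− line from Meth A-immune BALB/c mice) were added at E:T 6:1. Release was measured over 4 h and expressed as % specific lysis.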

In another assay the test system is human CD8^+ T cells. Description: in vitro stimulation of human CD8^+ T cells. Particulars: preliminary findings; listed as Hsd17b12^114T peptide. The class given is cell-based.
Setting [1] is: T2-K^d cells pulsed with peptide.

“Also recorded” adds a separate entry of the source.

Sequence of H2-K^d (P01902 whole entry, looked up): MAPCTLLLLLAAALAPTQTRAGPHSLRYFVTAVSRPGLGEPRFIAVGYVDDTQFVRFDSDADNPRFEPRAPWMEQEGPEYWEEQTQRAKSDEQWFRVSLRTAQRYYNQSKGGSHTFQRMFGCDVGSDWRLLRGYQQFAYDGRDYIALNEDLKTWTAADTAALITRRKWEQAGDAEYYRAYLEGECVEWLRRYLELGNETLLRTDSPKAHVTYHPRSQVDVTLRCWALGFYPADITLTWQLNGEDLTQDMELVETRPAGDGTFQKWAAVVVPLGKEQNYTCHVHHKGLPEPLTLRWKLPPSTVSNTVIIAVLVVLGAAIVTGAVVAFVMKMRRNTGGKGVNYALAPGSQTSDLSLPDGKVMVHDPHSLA

Regarding IYDKIKTGL, the “affinity for H2-K^d molecules” value on H2-K^d was ~ 1 × 10^−8 M. The “affinity of Meth A CTL for peptide” value in the assay with Meth A-specific CTL (setting [1]) is less than 1e-08 M.

As for TYDKIKTGL, the “affinity for H2-K^d molecules” value at H2-K^d is ~ 1 × 10^−8 M. Also, in the assay with Meth A-specific CTL (setting [1]), the “affinity of Meth A CTL for peptide” value is ~ 1 × 10^−10 M and the “recognition by Meth A-specific CTL (in words)” value was “recognized by the Meth A-specific CTL”. Besides, the “fold higher affinity of Meth A CTL (TYDKIKTGL vs IYDKIKTGL)” value in the assay on Meth A-specific CTL (TYDKIKTGL over IYDKIKTGL, T2-K^d cells) is 100 ×. The “immunogenicity, stimulation of human CD8^+ T cells in vitro” value in the assay on human CD8^+ T cells is given as “immunogenic; also recorded: can induce effectors cross-reactive against the HSD17B12_114–122 peptide, naturally presented by human tumor cell lines”.
